Most compounds without a hit are left out; they make up all but 3.1% or so of the library.
CHO parental Ca – counter-screen for OX1R antagonists: effect in parental CHO cells | 0.63% of 330,000 active | parental CHO-K1, ATP-induced calcium, Fluo-8 fluorescence | inhibition, % at 5.6 µM;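 active = inhibition above that plate's mean sample inhibition plus 3 SD, cut at about 26% in these data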;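 note: 0% = ATP-challenged DMSO wells and 100% = DMSO wells without ATP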
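test system = CHO parental line | reagent = ATP stimulus | measured by = intracellular calcium via Fluo-8 no-wash fluorescent dye | control set = ATP and no-ATP DMSO wells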
OX1R antag-1 – blocks the human orexin 1 receptor; 0.43% of 330,000 active; O43613; inhibition, % at 5 µM; CHO/OX1R cells, Fluo-8 calcium fluorescence, orexin A;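 active = inhibition above its plate's threshold, mean inhibition of all tested compounds on the plate plus 3 SD, cut at about 37% in these data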;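 note: 0% = orexin A challenge wells and 100% = SB-334867-A antagonist wells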
Target sequence (O43613 whole entry, looked up): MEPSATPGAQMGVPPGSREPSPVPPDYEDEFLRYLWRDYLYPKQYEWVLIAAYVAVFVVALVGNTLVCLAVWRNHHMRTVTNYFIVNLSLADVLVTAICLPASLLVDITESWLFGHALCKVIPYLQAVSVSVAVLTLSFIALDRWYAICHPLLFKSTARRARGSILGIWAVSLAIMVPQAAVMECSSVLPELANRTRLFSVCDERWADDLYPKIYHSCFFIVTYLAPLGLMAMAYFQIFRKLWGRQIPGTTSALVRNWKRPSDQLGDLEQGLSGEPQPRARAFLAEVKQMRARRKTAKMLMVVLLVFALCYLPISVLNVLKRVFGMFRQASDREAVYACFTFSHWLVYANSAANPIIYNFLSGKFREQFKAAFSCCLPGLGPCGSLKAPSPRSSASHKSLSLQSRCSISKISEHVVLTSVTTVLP
OX1R antag-2 – OX1R (human) antagonism; O43613; OX1R-expressing cells, FRET antagonist read-out; 1.8% of 330,000 active; inhibition, % at 6.6 µM; in the data active = inhibition mostly above about 38%, no sharp cut-off; inactive = mostly below about 40%;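 note: 0% = agonist challenge alone and 100% = reference antagonist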
GPR7 antag – blocks human GPR7 receptor signaling; GPR7-expressing cells, fluorescence antagonist assay; inhibition, % at 4.4 µM; P48145; 1.1% of 290,000 active; in the data active = inhibition above about 16%, passing the limit was not always enough;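 note: cells stimulated with the agonist NPW; 0% = agonist with vehicle and 100% = vehicle without agonist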
GalR3 antagonist – antagonists of human GalR3. HEK293 GalR3-CNG cAMP membrane potential fluorescence; galR3 body fused to GalR1 C-terminus. inhibition, % at 3 µM. 0.44% of 360,000 active. AID 651719;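 active = inhibition above the screen-wide average plus 3 SD, cut at about 13% in these data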;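 note: forskolin and galanin both at EC90 stimulate the cells; cAMP rise reported by CNG channel membrane potential dye signal; 0% = forskolin plus galanin with DMSO and 100% = forskolin alone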
The depositor's hits bear a star; . = no result shown.

SMILES	CHO parental Ca	OX1R antag-1	OX1R antag-2	GPR7 antag	GalR3 antagonist
CC(=O)OCCCNc1cc(SCc2ccco2)c2nonc2c1[N+](=O)[O-]	-19.3	-24.9	73.0*	-4.5	1.9
CCC(=O)N(CC)C1=C(O)c2ccccc2C(=O)C1=O	-0.1	-0.7	57.9*	4.0	-4.5
Cc1cccc(-n2c(SCC(=O)N3CCCC3)nc3n[nH]c(C)c3c2=N)c1	-27.6	12.2	35.6*	-15.7	-4.1
CCC(=O)C1CCCN(C(=O)CCc2nnc(-c3ccc(C(C)=O)s3)o2)C1 (centres undefined)	-9.6	-14.0	38.0*	-12.8	1.1
CC(=O)Nc1ccccc1Nc1cc(C#N)c(C#N)cc1[N+](=O)[O-]	1.1	-17.4	58.3*	0.9	-6.4
C[C@H]1CN(C(=O)OC(C)(C)C)CCN1c1ccc(Br)c(C#N)c1	.	.	.	.	-2.8
CCOC(=O)c1cn(Cc2ccc(Br)cc2)nn1	-4.8	-13.8	5.1	-2.0	2.6
Cc1cc(NC(=O)c2ccccc2Cl)c(C(C)C)cc1O	-2.4	-1.8	19.4	-13.1	-7.6
Cc1cc(N2CCCC2)ccc1/C=C1\NC(=S)N(C)C1=O	40.9*	47.9*	31.1	-10.8	-2.5
Cc1cc(Cl)ccc1NC(=S)NCCC(c1ccccc1)c1ccccc1	37.1*	44.5*	51.8	-15.2	-3.4
CC(C)N1CCC1(C)C(=O)Nc1ccc(-n2cccc2)cc1 (centres undefined)	.	.	.	.	-6.9
CCOC(=O)c1cc2c(=O)n3ccccc3nc2n(Cc2ccco2)c1=NC(=O)c1cccnc1	-17.9	-29.6	51.8*	-10.0	-1.8
O=C1NC[C@H](CCCCN2CCN(CCC3CCCCC3)C(=O)C2=O)N(CC2CCCCC2)C1=O	.	.	.	.	-6.0
CCc1nc2c(OCC(=O)C(C)(C)C)cccn2c1N(C=O)Cc1ccccc1	.	.	.	.	-6.1
Cc1cccn2c(=O)c3cc(C(=O)NCc4ccco4)c(=N)n(CCOCCO)c3nc12	6.0	-2.7	43.8*	-2.9	.
O=[N+]([O-])c1cnccc1Nc1cccc(F)c1	-6.0	-8.1	75.4*	-9.4	-1.3
O=C(Nc1ccc(N2CCN(C(=O)c3ccccc3)CC2)c(Cl)c1)c1ccc(Br)o1	3.4	4.5	13.4	6.0	-5.1
Cc1cccc(NC(=O)c2nc[nH]c2C(=O)N(C)CCO)c1	.	.	.	.	-6.7
O=C(O)Cn1cnc2c(OCc3ccccc3)ncnc21	-4.1	-6.8	11.8	.	-1.4
CC(C)NC(=O)c1ccc(COc2ccc(C(C)(C)C)cc2)o1	65.8*	39.6	4.3	11.6	-12.0
CC1(C(=O)NS(=O)(=O)c2ccc(C#N)cc2)CCN1C(=O)Cc1ccsc1 (centres undefined)	.	.	.	.	-8.2
O=[N+]([O-])c1ccc(COc2ccccc2CO)cc1	.	.	.	.	-4.9
O=C(CC(=O)NN=Cc1ccc2c(c1)CCC2)NN=Cc1ccc2c(c1)CCC2	.	.	.	.	-3.9
CCCCNc1c(-c2ccc(SC(C)CC)cc2)nc2ccccn12 (centres undefined)	86.8*	56.4*	60.8	.	-7.7
O=C(COC(=O)c1cc(NS(=O)(=O)c2cccs2)ccc1O)Nc1ccccc1	-9.6	-11.7	72.8*	-2.9	-3.8
SMILES	CHO parental Ca	OX1R antag-1	OX1R antag-2	GPR7 antag	GalR3 antagonist
COc1cc(C(=S)N2CCOCC2)cc(OC)c1OC(=O)c1ccccc1[N+](=O)[O-]	-22.4	-14.9	33.5*	-11.9	-5.0
O=C(C(=O)N1CCN(C(=O)c2ccccc2C(F)(F)F)CC1)c1cccc(C(F)(F)F)c1	.	.	.	.	-0.7
O=C(N/N=C/c1cccc2ccccc12)c1cc2ccccc2o1	.	.	.	8.8	-4.9
O=C(OCCCN=C1NS(=O)(=O)c2ccccc21)c1ccc([N+](=O)[O-])cc1	-4.3	-5.8	50.9*	2.4	-5.8
CC(O)(c1ccc(F)c(F)c1)c1nc(-c2cccc3cccnc23)cs1 (centres undefined)	.	.	.	.	-3.7
COc1ccc(S(=O)(=O)NN(C)c2nc(C(F)(F)F)nc3ccccc23)cc1	-9.8	-5.1	71.8*	3.0	-4.6
COc1cc(CNCCc2c[nH]c3ccccc23)ccc1OCc1ccc(F)cc1	10.6	9.7	10.3	20.9*	-7.5
COCCCn1c(O)c(/C=C2\N=C(C#N)C(=Nc3ccc(C)cc3)O2)sc1=S	39.2*	34.4	17.4	-9.2	-7.3
C=CCOc1ccc(/C=N/NC(=O)c2cc3c(OC)cc(OC)cc3[nH]2)cc1	-20.2	14.2	48.2*	-19.6	-8.2
COc1ccccc1OC(=O)Nc1ccc(Cl)cc1	31.2*	-2.8	10.2	-5.2	-8.8
CCOC(=O)c1nn(-c2ccc(Cl)cc2)c(=O)c(C#N)c1C	11.1	-13.3	50.3*	-11.8	-4.8
COC(=O)c1ccccc1OC(=O)c1cc2ccccc2oc1=O	-7.2	-29.0	31.4*	9.9	-6.3
CCN(CC)c1ccc(/C=N/NC(=O)c2cccc(S(=O)(=O)N3CCOCC3)c2)c(O)c1	-10.9	-6.6	66.3*	-5.4	-2.6
COc1cccc2c1C(=O)c1c(O)c3c(c(O)c1C2=O)C[C@@](O)(C(=O)CO)C[C@@H]3O[C@H]1C[C@H](N)[C@@H](O)[C@H](C)O1	19.5	28.9	41.2*	.	.
COCCCNC(=O)C[C@H]1C[C@@]2(C(=O)OC)C(=C[C@H](C3CCCC3)O[C@@H]2C)N(Cc2ccccc2)C1=O	.	.	.	.	11.0
O=C(CCN1C(=O)/C(=C/c2ccc3c(c2)OCO3)SC1=S)Nc1cccc(C(=O)O)c1	3.8	-4.8	10.1	-4.4	-7.0
COc1cc(/C=C(\CC(=O)O)c2nc3ccccc3s2)ccc1OCC(=O)Nc1ccccc1F	.	.	.	.	-7.4
Cc1ccccc1CCNC(=O)Cn1ccc2cc(S(=O)(=O)N3CCCC3)ccc21	-16.2	16.2	46.0*	3.8	-2.9
COC(=O)c1ccc(-c2n[nH]c(=O)c3ccccc23)cc1	0.8	-11.1	43.2*	-10.4	-1.8
CC(C)(C)S(=O)(=O)N1C[C@@H]2CC(=O)C(CCO)=C2[C@H]1CCO	.	.	.	.	-7.3
Nc1sc(Cc2ccccc2)cc1C(=O)c1c(-c2ccccc2)[nH]c2ccccc12	.	.	.	.	-6.5
CCOC(=O)c1[nH]c(C)c(C(=O)N2CCN(c3ccccc3)CC2)c1C	-14.1	-17.3	6.0	-3.8	-0.9
COc1ccc(-c2cc(=Nc3c(C)n(C)n(-c4ccccc4)c3=O)c3ccccc3o2)cc1	-9.9	-12.2	54.9*	0.5	-3.1
Cc1ccc(Cn2c(C)c(C(=O)NCc3ccc4c(c3)OCO4)sc2=O)cc1	.	.	.	.	-3.2
CN1CCN(C(=O)c2cccc(S(=O)(=O)N3CCCC3)c2)CC1	0.9	2.8	-0.3	.	0.4
CCOC(=O)c1cc2c(=O)n3ccccc3nc2n(Cc2ccco2)c1=NC(=O)c1ccccc1OCC	-9.1	-21.2	37.6*	-5.2	-6.2
NC(=O)c1ccc(SCC(=O)OCC(=O)N2CCN(C(=O)c3ccco3)CC2)c([N+](=O)[O-])c1	-7.8	-7.9	57.6*	.	1.0
COc1cccc(/C=N/NC(=O)c2cc3c(OC)cccc3[nH]2)c1OC	-17.9	-5.5	67.5*	4.0	-1.7

Compound activity as filed in PubChem BioAssay.
